From ChEMBL document CHEMBL5550111, “Design, synthesis and biological evaluation of aryloxy thiophosphoramidate triesters of anticancer nucleoside analogues” (Bioorg Med Chem, 2024)

Key:
MOLT-4 [1] = assay: Cytotoxicity against human MOLT-4 cells assessed as maximum inhibition of cell viability upto 198 uM incubated for 72 hrs by MTS assay relative to control; type: functional; conditions: up to 198 µM
Procedure, shortened: (§1)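 Cells seeded at 0.5 to 100 × 10^3 per well the day before drug addition, then exposed to compound for 72 h. MTS added afterwards, with a further 4 h at 37 °C, and absorbance read. Tested in duplicate at 9 serial 3.16-fold dilutions, top concentration 198 μM. MI% is the maximum inhibition of viability across the tested range.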

[2] = Cytotoxicity against human ACHN-luc2 cells assessed as maximum inhibition of cell viability upto 198 uM incubated for 72 hrs by MTS assay relative to control; type: functional; conditions: up to 198 µM; procedure, shortened: as §1
[3] = Cytotoxicity against human T24/83 cells assessed as maximum inhibition of cell viability upto 198 uM incubated for 72 hrs by MTS assay relative to control; type: functional; conditions: up to 198 µM; procedure, shortened: as §1
MDA-MB-231 [4] = assay: Cytotoxicity against human MDA-MB-231 cells assessed as inhibition of cell viability incubated for 72 hrs by MTS assay; type: functional, cell-based; conditions: MDA-MB-231, 72 h
Procedure, shortened: (§2)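 Cells seeded at 0.5 to 100 × 10^3 per well the day before treatment, then exposed for 72 h to 9 serial concentrations (3.16-fold dilutions, top 198 μM), in duplicate. MTS added for a final 4 h at 37 °C and absorbance read. IC50 is the concentration giving 50% loss of viability. MI% is the maximum inhibition over the tested range.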

COLO 205 [5] = assay: Cytotoxicity against human COLO 205 cells assessed as maximum inhibition of cell viability upto 198 uM incubated for 72 hrs by MTS assay relative to control; type: functional; conditions: up to 198 µM; procedure, shortened: as §1
MIA PaCa-2 [6] = assay: Cytotoxicity against human MIA PaCa-2 cells assessed as maximum inhibition of cell viability upto 198 uM incubated for 72 hrs by MTS assay relative to control; type: functional; conditions: up to 198 µM; procedure, shortened: as §1
HepG2 [7] = assay: Cytotoxicity against human HepG2 cells assessed as inhibition of cell viability incubated for 72 hrs by MTS assay; type: functional, cell-based; conditions: HepG2, 72 h; procedure, shortened: as §2
PC-3 [8] = assay: Cytotoxicity against human PC-3 cells assessed as inhibition of cell viability incubated for 72 hrs by MTS assay; type: functional, cell-based; conditions: PC-3, 72 h; procedure, shortened: as §2
MCF7 [9] = assay: Cytotoxicity against human MCF7 cells assessed as maximum inhibition of cell viability upto 198 uM incubated for 72 hrs by MTS assay relative to control; type: functional; conditions: up to 198 µM; procedure, shortened: as §1
HL-60 [10] = assay: Cytotoxicity against human HL-60 cells assessed as maximum inhibition of cell viability upto 198 uM incubated for 72 hrs by MTS assay relative to control; type: functional; conditions: up to 198 µM; procedure, shortened: as §1
PC-3 [11] = assay: Cytotoxicity against human PC-3 cells assessed as maximum inhibition of cell viability upto 198 uM incubated for 72 hrs by MTS assay relative to control; type: functional; conditions: up to 198 µM; procedure, shortened: as §1
[12] = Cytotoxicity against human T24/83 cells assessed as inhibition of cell viability incubated for 72 hrs by MTS assay; type: functional, cell-based; conditions: T24/83, 72 h; procedure, shortened: as §2
MDA-MB-231 [13] = assay: Cytotoxicity against human MDA-MB-231 cells assessed as maximum inhibition of cell viability upto 198 uM incubated for 72 hrs by MTS assay relative to control; type: functional; conditions: up to 198 µM; procedure, shortened: as §1
HepG2 [14] = assay: Cytotoxicity against human HepG2 cells assessed as maximum inhibition of cell viability upto 198 uM incubated for 72 hrs by MTS assay relative to control; type: functional; conditions: up to 198 µM; procedure, shortened: as §1
[15] = Cytotoxicity against human ACHN-luc2 cells assessed as inhibition of cell viability incubated for 72 hrs by MTS assay; type: functional, cell-based; conditions: ACHN-luc2, 72 h; procedure, shortened: as §2
RL [16] = assay: Cytotoxicity against human RL cells assessed as maximum inhibition of cell viability upto 198 uM incubated for 72 hrs by MTS assay relative to control; type: functional; conditions: up to 198 µM; procedure, shortened: as §1
A498 [17] = assay: Cytotoxicity against human A498 cells assessed as inhibition of cell viability incubated for 72 hrs by MTS assay; type: functional, cell-based; conditions: A498, 72 h; procedure, shortened: as §2
CAKI-2 [18] = assay: Cytotoxicity against human CAKI-2 cells assessed as inhibition of cell viability incubated for 72 hrs by MTS assay; type: functional, cell-based; conditions: CAKI-2, 72 h; procedure, shortened: as §2
K562 [19] = assay: Cytotoxicity against human K562 cells assessed as maximum inhibition of cell viability upto 198 uM incubated for 72 hrs by MTS assay relative to control; type: functional; conditions: up to 198 µM; procedure, shortened: as §1
MIA PaCa-2 [20] = assay: Cytotoxicity against human MIA PaCa-2 cells assessed as inhibition of cell viability incubated for 72 hrs by MTS assay; type: functional, cell-based; conditions: MIA PaCa-2, 72 h; procedure, shortened: as §2
HL-60 [21] = assay: Cytotoxicity against human HL-60 cells assessed as inhibition of cell viability incubated for 72 hrs by MTS assay; type: functional, cell-based; conditions: HL-60, 72 h; procedure, shortened: as §2
5637 [22] = assay: Cytotoxicity against human 5637 cells assessed as inhibition of cell viability incubated for 72 hrs by MTS assay; type: functional, cell-based; conditions: Homo sapiens, 5637, 72 h; procedure, shortened: as §2
K562 [23] = assay: Cytotoxicity against human K562 cells assessed as inhibition of cell viability incubated for 72 hrs by MTS assay; type: functional, cell-based; conditions: K562, 72 h; procedure, shortened: as §2
HT-29 [24] = assay: Cytotoxicity against human HT-29 cells assessed as maximum inhibition of cell viability upto 198 uM incubated for 72 hrs by MTS assay relative to control; type: functional; conditions: up to 198 µM; procedure, shortened: as §1
MOLT-4 [25] = assay: Cytotoxicity against human MOLT-4 cells assessed as inhibition of cell viability incubated for 72 hrs by MTS assay; type: functional, cell-based; conditions: MOLT-4, 72 h; procedure, shortened: as §2
5637 [26] = assay: Cytotoxicity against human 5637 cells assessed as maximum inhibition of cell viability upto 198 uM incubated for 72 hrs by MTS assay relative to control; type: functional; conditions: up to 198 µM; procedure, shortened: as §1
CAKI-2 [27] = assay: Cytotoxicity against human CAKI-2 cells assessed as maximum inhibition of cell viability upto 198 uM incubated for 72 hrs by MTS assay relative to control; type: functional; conditions: up to 198 µM; procedure, shortened: as §1
KG-1 [28] = assay: Cytotoxicity against human KG-1 cells assessed as maximum inhibition of cell viability upto 198 uM incubated for 72 hrs by MTS assay relative to control; type: functional; conditions: up to 198 µM; procedure, shortened: as §1
KG-1 [29] = assay: Cytotoxicity against human KG-1 cells assessed as inhibition of cell viability incubated for 72 hrs by MTS assay; type: functional, cell-based; conditions: KG-1, 72 h; procedure, shortened: as §2
A498 [30] = assay: Cytotoxicity against human A498 cells assessed as maximum inhibition of cell viability upto 198 uM incubated for 72 hrs by MTS assay relative to control; type: functional; conditions: up to 198 µM; procedure, shortened: as §1
MCF7 [31] = assay: Cytotoxicity against human MCF7 cells assessed as inhibition of cell viability incubated for 72 hrs by MTS assay; type: functional, cell-based; conditions: MCF7, 72 h
RL [32] = assay: Cytotoxicity against human RL cells assessed as inhibition of cell viability incubated for 72 hrs by MTS assay; type: functional, cell-based; procedure, shortened: as §2
COLO 205 [33] = assay: Cytotoxicity against human COLO 205 cells assessed as inhibition of cell viability incubated for 72 hrs by MTS assay; type: functional, cell-based; conditions: COLO 205, 72 h; procedure, shortened: as §2
HT-29 [34] = assay: Cytotoxicity against human HT-29 cells assessed as inhibition of cell viability incubated for 72 hrs by MTS assay; type: functional, cell-based; conditions: HT-29, 72 h; procedure, shortened: as §2
PANC-1 [35] = assay: Cytotoxicity against human PANC-1 cells assessed as maximum inhibition of cell viability upto 198 uM incubated for 72 hrs by MTS assay relative to control; type: functional; conditions: up to 198 µM; procedure, shortened: as §1
PANC-1 [36] = assay: Cytotoxicity against human PANC-1 cells assessed as inhibition of cell viability incubated for 72 hrs by MTS assay; type: functional, cell-based; conditions: PANC-1, 72 h; procedure, shortened: as §2
SK-MES-1 [37] = assay: Cytotoxicity against human SK-MES-1 cells assessed as inhibition of cell viability incubated for 72 hrs by MTS assay; type: functional, cell-based; conditions: SK-MES-1, 72 h; procedure, shortened: as §2
RT112/84 [38] = assay: Cytotoxicity against human RT112/84 cells assessed as maximum inhibition of cell viability upto 198 uM incubated for 72 hrs by MTS assay relative to control; type: functional; conditions: up to 198 µM; procedure, shortened: as §1
SK-MES-1 [39] = assay: Cytotoxicity against human SK-MES-1 cells assessed as maximum inhibition of cell viability upto 198 uM incubated for 72 hrs by MTS assay relative to control; type: functional; conditions: up to 198 µM; procedure, shortened: as §1
A2780 [40] = assay: Cytotoxicity against human A2780 cells assessed as inhibition of cell viability incubated for 72 hrs by MTS assay; type: functional, cell-based; conditions: A2780, 72 h; procedure, shortened: as §2
BXPC-3 [41] = assay: Cytotoxicity against human BXPC-3 cells assessed as inhibition of cell viability incubated for 72 hrs by MTS assay; type: functional, cell-based; conditions: BXPC-3, 72 h; procedure, shortened: as §2
BXPC-3 [42] = assay: Cytotoxicity against human BXPC-3 cells assessed as maximum inhibition of cell viability upto 198 uM incubated for 72 hrs by MTS assay relative to control; type: functional; conditions: up to 198 µM; procedure, shortened: as §1
RT112/84 [43] = assay: Cytotoxicity against human RT112/84 cells assessed as inhibition of cell viability incubated for 72 hrs by MTS assay; type: functional, cell-based; conditions: RT112/84, 72 h; procedure, shortened: as §2
OVCAR-3 [44] = assay: Cytotoxicity against human OVCAR-3 cells assessed as inhibition of cell viability incubated for 72 hrs by MTS assay; type: functional, cell-based; conditions: OVCAR-3, 72 h; procedure, shortened: as §2
OVCAR-3 [45] = assay: Cytotoxicity against human OVCAR-3 cells assessed as maximum inhibition of cell viability upto 198 uM incubated for 72 hrs by MTS assay relative to control; type: functional; conditions: up to 198 µM; procedure, shortened: as §1
A2780 [46] = assay: Cytotoxicity against human A2780 cells assessed as maximum inhibition of cell viability upto 198 uM incubated for 72 hrs by MTS assay relative to control; type: functional; conditions: up to 198 µM; procedure, shortened: as §1

C[C@H](NP(=S)(OC[C@@H]1C[C@@H](O)[C@H](n2cnc3c(N)ncnc32)O1)Oc1ccccc1)C(=O)OCc1ccccc1 (some centres undefined)
Imax (MOLT-4 [1]): 99% | Imax [2]: 97% | Imax [3]: 100% | IC50 (MDA-MB-231 [4]): 50.6 µM | Imax (COLO 205 [5]): 99% | Imax (MIA PaCa-2 [6]): 100% | IC50 (HepG2 [7]): 25.3 µM | IC50 (PC-3 [8]): 62.8 µM | Imax (MCF7 [9]): 100% | Imax (HL-60 [10]): 99% | Imax (PC-3 [11]): 97% | IC50 [12]: 42.6 µM | Imax (MDA-MB-231 [13]): 96% | Imax (HepG2 [14]): 100% | IC50 [15]: 33.9 µM | Imax (RL [16]): 113% | IC50 (A498 [17]): 44.5 µM | IC50 (CAKI-2 [18]): 76 µM | Imax (K562 [19]): 96% | IC50 (MIA PaCa-2 [20]): 12.6 µM | IC50 (HL-60 [21]): 73.7 µM | IC50 5637 [22]: 82.6 µM | IC50 (K562 [23]): 64.5 µM | Imax (HT-29 [24]): 100% | IC50 (MOLT-4 [25]): 9.19 µM | Imax 5637 [26]: 100% | Imax (CAKI-2 [27]): 78% | Imax (KG-1 [28]): 98% | IC50 (KG-1 [29]): 60 µM | Imax (A498 [30]): 95% | IC50 (MCF7 [31]): 40.4 µM | IC50 (RL [32]): 95.6 µM | IC50 (COLO 205 [33]): 41.8 µM | IC50 (HT-29 [34]): 57.9 µM

C[C@H](NP(=O)(OC[C@H]1O[C@@H](n2ccc(N)nc2=O)C(F)(F)[C@@H]1O)Oc1ccccc1)C(=O)OCc1ccccc1 (some centres undefined) [FOSGEMCITABINE PALABENAMIDE]
Imax (PANC-1 [35]): 45% | IC50 (PANC-1 [36]): 3.96 µM | IC50 (SK-MES-1 [37]): 110 nM | IC50 (MDA-MB-231 [4]): 1 µM | Imax (COLO 205 [5]): 72% | Imax (MIA PaCa-2 [6]): 69% | IC50 (HepG2 [7]): 1.16 µM | IC50 (PC-3 [8]): 1.09 µM | Imax (PC-3 [11]): 65% | IC50 [12]: 0.05 µM | Imax (MDA-MB-231 [13]): 71% | Imax (RT112/84 [38]): 79% | Imax (SK-MES-1 [39]): 79% | Imax (HepG2 [14]): 57% | IC50 (A2780 [40]): 270 nM | IC50 (MIA PaCa-2 [20]): 0.12 µM | IC50 (BXPC-3 [41]): 330 nM | Imax (BXPC-3 [42]): 64% | IC50 (RT112/84 [43]): 110 nM | IC50 (OVCAR-3 [44]): 119 µM | Imax (HT-29 [24]): 64% | Imax (OVCAR-3 [45]): 16% | Imax (A2780 [46]): 76% | IC50 (COLO 205 [33]): 1.82 µM | IC50 (HT-29 [34]): 0.48 µM
